Published values pooled from the literature.
Protocols differ between the studies behind these lines.
Target: Mitogen-activated protein kinase 14 (MAPK14, Homo sapiens, UniProt Q16539)

SMILES | effect on | method | tested at | remaining binding
O=C(c1ccc(Nc2ncc(Cl)c(-c3cc4ccccc4s3)n2)cc1)N1CCC(N2CCCC2)CC1 | binding | competition with immobilised ligand | 1 µM | 100%
O=C(Nc1c[nH]nc1C(=O)NC1CCNCC1)c1cc(F)cc(F)c1 | binding | competition with immobilised ligand | 1 µM | 100%
N[C@@H]1CCN(c2nccc(-c3cnn4ncccc34)n2)C1 | binding |  | 1 µM | 100%
Nc1cnc(N2CCc3cc(S(=O)(=O)Nc4c(F)cc(Cl)cc4F)cc(N4CCCC4=O)c32)nc1 | cell-free assay | competition with immobilised ligand | 1 µM | 100%
C[C@H]1CCN(c2nccc(-c3cnn4ncccc34)n2)C1 | binding |  | 1 µM | 100%
COc1cnc(Nc2cccc(S(N)(=O)=O)c2)nc1N1CCN(c2ccccc2)CC1 | binding | competition with immobilised ligand | 1 µM | 100%
O=C(NCCCN1CCOCC1)c1ccc(Nc2ncc(Cl)c(-c3ccc(Cl)s3)n2)cc1 | binding | competition with immobilised ligand | 1 µM | 100%
CN(C)c1ncc(F)c(-c2cnn3ncccc23)n1 | binding |  | 1 µM | 100%
COc1ccc2cc(OCC3(C(=O)O)CN(C(=O)c4ccc(F)cc4)C3)ccc2c1 | cell-free assay | competition with immobilised ligand | 1 µM | 100%
CC(C)(C)c1ccc(-c2nc(CBr)nn2-c2cccc(O)c2)cc1 | cell-free assay | competition with immobilised ligand | 10 µM | 100%
CCN1CCN(Cc2ccc(C(=O)Nc3ccc(C)c(Oc4ccc5c(c4)CC(=O)N5)c3)cc2C(F)(F)F)CC1 | binding | competition with immobilised ligand | 1 µM | 18%
CNCc1ccccc1-c1csc([C@@H](C)Nc2nc(C)nc3cc(OC)c(OC)cc23)c1 | cell-free assay | competition with immobilised ligand | 1 µM | 87%
CN(CCCC(F)(F)F)c1nccc(-c2cnn3ncccc23)n1 | binding |  | 1 µM | 100%
CC(=O)c1c(NS(C)(=O)=O)c2cc(-c3ccc(Cl)cc3)c(-c3ccc(Cl)cc3Cl)nc2n(C)c1=O | cell-free assay | competition with immobilised ligand | 1 µM | 100%
c1cnn2ncc(-c3ccnc(N4CCC45COC5)n3)c2c1 | binding |  | 1 µM | 87%
COc1cc(-c2cn(C3CCc4ccccc4N(CC(F)(F)F)C3=O)nn2)ccc1-n1ccc(C)n1 (centres unmarked) | cell-free assay | competition with immobilised ligand | 1 µM | 94%
C[C@@H]1CN(c2ccc3ncc(-c4ccc5[nH]nc(C6CC6)c5c4)n3n2)C[C@H](C)O1 | binding | competition with immobilised ligand | 50 nM | 100%
